In paper PMC4433875 (European journal of medicinal chemistry, 2015):

Assays:
[1] = system: triple-negative human breast cancer cell line MDA-MB-468; experiment: XTT cell killing assay, MDA-MB-468; assay type: cell-based; conditions: growth inhibition
In short: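 MDA-MB-468 cells were grown in low-glucose DMEM with 10% FBS and 1% penicillin-streptomycin and plated one day before dosing. They received a four-day drug treatment, with the XTT proliferation kit read on day 6 after drug addition. Triplicate sets were compiled to give dose-dependent cytotoxicity.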

[2] = system: panel of cancer cell lines; experiment: XTT assay, panel of cancer cell lines; assay type: cell-based, human
[3] = target: T1, RAD51 (Homo sapiens, UniProt Q06609); experiment: Multimer formation assay; assay type: biochemical; conditions: RAD51:IBR120 1:10 molar ratio, vs DMSO
T1 sequence (Q06609 1-339): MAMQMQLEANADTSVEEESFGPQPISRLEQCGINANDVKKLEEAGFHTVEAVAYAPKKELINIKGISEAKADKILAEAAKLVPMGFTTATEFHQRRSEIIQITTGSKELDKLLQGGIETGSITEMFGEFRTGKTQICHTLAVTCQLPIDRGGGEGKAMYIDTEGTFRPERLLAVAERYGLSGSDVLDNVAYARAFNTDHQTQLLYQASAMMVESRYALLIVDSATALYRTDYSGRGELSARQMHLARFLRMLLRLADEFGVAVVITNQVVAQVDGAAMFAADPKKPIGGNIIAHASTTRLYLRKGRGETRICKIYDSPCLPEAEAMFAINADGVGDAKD
In short: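 RAD51 (3.2 µg) was incubated with test compound (1:10 molar ratio) for 15 min at 37°C. Buffer was added (50mM triethanolamine-HCl pH7.5, 0.5mM Mg(OAc)2, 1mM DTT, 2mM ATP, 100 µg/ml BSA) and incubation continued 15 min. The mixture was run on a Superdex 200 gel filtration column equilibrated in the same buffer. Fractions were dot-blotted on PVDF and probed with anti-RAD51 mAb 14B4.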

[4] = system: HeLa cells stably expressing DR-GFP; experiment: I-SceI inducible gene conversion; assay type: cell-based, human; conditions: 10 or 20 µM, 24 hours, flow cytometry
In short: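 HeLa cells carrying stably integrated DR-GFP, selected with 2 µg/mL puromycin, were transfected with the I-SceI expression vector pCBASce for 24 h to induce DSBs. Cells were then exposed to DMSO or 10 or 20 µM test compound for another 24 h, trypsinized and analysed by flow cytometry for the percentage of GFP-positive cells. Three independent experiments, means±SD.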

[5] = system: most tested cancer cell lines; conditions: read-out: IC50 values for most tested cancer cell lines; original IBR2; cited from earlier work

SMILES: O=S(=O)(Cc1ccccc1)N1CCc2ccccc2[C@@H]1c1n[nH]c2ccccc12 [IBR117, (R)-1-(1H-Indazol-3-yl)-2-phenylmethanesulfonyl-1,2,3,4-tetrahydro-isoquinoline]
- fold increase in activity compared to parental compound IBR2 [1]: 1.6~2.4 fold

SMILES: O=S(=O)(Cc1ccccc1)N1Cc2ccccc2[C@@H]1c1c[nH]c2ccccc12 [IBR120, (R)-3-(2-(benzylsulfonyl)isoindolin-1-yl)-1H-indole]
- IC50 ([2]; Homo sapiens, read-out: IC50 values in most tested cancer cell lines): 3 to 5 µM
- difference between the IC50 values in normal and cancer cells ([2]; normal MCF10A vs cancer cell lines): Approximately 10 fold
- RAD51 multimerization (gel filtration elution profile) [3]: can inhibit RAD51 multimerization
- HR frequency (GFP positive population) [4]: significantly reduced

SMILES: O=S(=O)(Cc1ccccc1)N1CC=Cc2ccccc2[C@H]1c1c[nH]c2ccccc12 [IBR116]
- change of activity on increasing the central ring size from six to seven [1]: almost complete loss of function

SMILES: O=S(=O)(Cc1ccccc1)N1C=Cc2ccccc2C1c1c[nH]c2ccccc12 (centres unmarked) [IBR2]
- IC50 [5]: 12 to 20 µM

SMILES: O=S(=O)(Cc1ccccc1)N1CC=Cc2ccccc2[C@@H]1c1c[nH]c2ccccc12 [IBR115]
- change of activity on increasing the central ring size from six to seven [1]: minimal change of activity
